# Measured values: the RNAGym collection of RNA variant scans (doi:10.1038/nmeth.2970)
# B1: NELF-E aptamer (parent)
# chain: CCCAACGACUGCCGAGCGAGAUUACGCUUGAGCGCCCCACUGAGGAUGCCCACGGGCGAUUGGGGCACGG
# Variants of: B1
# Assay: HiTS-RAP
# Conditions: with NELF-E (Drosophila)
# Procedure, shortened: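 Kd came from weighted Hill fits to the first binding curve, with intensities normalised to sequencing intensity and averaged per sequence, keeping only fits whose variance was below 1,000,000. That curve was imaged on an Illumina GAIIx flowcell, where sequenced aptamer DNA templates with a T7 promoter and ter site had been transcribed in situ by T7 RNA polymerase and halted by GST-Tus (30 minutes, 37°C). Before each image, clusters equilibrated for 30 minutes at room temperature with NELF-E-mOrange at 0.064 to 1000 nM in HEPES binding buffer.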
row,Variant,Kd [nM]
1,CCCAACGACUGCCGAGCUAGAUUACGCUUGAGCGCCCCACUGAGGAUGCCCACGGGCGAUUGGGGCACGG [G18U],5.57
2,CCCAACGACUGCCGAGCUGGAUUACGCUUGAGCGCCCCACUGAGGAUGCCCACGGGCGAUUGGGGCACGG [G18U A19G],6.31
3,CCCAACGACUGCCGAGCUAGAUUGCGCUUGAGCGCCCCACUGAGGAUGCCCACGGGCGAUUGGGGCACGG [G18U A24G],5.98
4,CCCAACGACUGCCGAGCUAGAGUACGCUUGAGCGCCCCACUGAGGAUGCCCACGGGCGAUUGGGGCACGG [G18U U22G],6.85
5,CCCAACGACUGCCGAGCUAGAUGACGCUUGAGCGCCCCACUGAGGAUGCCCACGGGCGAUUGGGGCACGG [G18U U23G],6.43
6,CCCAACGACUGCCGAGCUAGAUUACGCUGGAGCGCCCCACUGAGGAUGCCCACGGGCGAUUGGGGCACGG [G18U U29G],7.47
7,CCCAACGACUGCCGAGCGCGAUUACGCUUGAGCGCCCCACUGAGGAUGCCCACGGGCGAUUGGGGCACGG [A19C],4.44
8,CCCAACGACUGCCGAGCGGGAUUACGCUUGAGCGCCCCACUGAGGAUGCCCACGGGCGAUUGGGGCACGG [A19G],5.18
9,CCCAACGACUGCCGAGCGGGGUUACGCUUGAGCGCCCCACUGAGGAUGCCCACGGGCGAUUGGGGCACGG [A19G A21G],6.58
10,CCCAACGACUGCCGAGCGGGAUUGCGCUUGAGCGCCCCACUGAGGAUGCCCACGGGCGAUUGGGGCACGG [A19G A24G],6.18
11,CCCAACGACUGCCGAGCGGGAUUUCGCUUGAGCGCCCCACUGAGGAUGCCCACGGGCGAUUGGGGCACGG [A19G A24U],7.26
12,CCCAACGACUGCCGAGCGGGAUUACGCUUGGGCGCCCCACUGAGGAUGCCCACGGGCGAUUGGGGCACGG [A19G A31G],6.72
13,CCCAACGACUGCCGAGCGGGAUUACGCUUGUGCGCCCCACUGAGGAUGCCCACGGGCGAUUGGGGCACGG [A19G A31U],5.3
14,CCCAACGACUGCCGAGCGGGAUUACGCUUGAGCGCCCCGCUGAGGAUGCCCACGGGCGAUUGGGGCACGG [A19G A39G],9.35
15,CCCAACGACUGCCGAGCGGGAUUACGCUUGAGCGCCCCUCUGAGGAUGCCCACGGGCGAUUGGGGCACGG [A19G A39U],31.1
16,CCCAACGACUGCCGAGCGGGAUUACGCUUGAGCGCCCCACUGGGGAUGCCCACGGGCGAUUGGGGCACGG [A19G A43G],8.78
17,CCCAACGACUGCCGAGCGGGAUUACGCUUGAGCGCCCCACUGAGGGUGCCCACGGGCGAUUGGGGCACGG [A19G A46G],20.6
18,CCCAACGACUGCCGAGCGGGAUUACGCUUGAGCGCCCCACUGAGGAUGCCCGCGGGCGAUUGGGGCACGG [A19G A52G],5.06
19,CCCAACGACUGCCGAGCGGGAUUACGCUUGAGCGCCCCACUGAGGAUGCCCUCGGGCGAUUGGGGCACGG [A19G A52U],19.5

row,Variant,Kd [nM]
1,CCCAACGACUGCCGAGCGGGAUUACGCUUGAGCGCCCCACUGAGGAUGCCCACGGGCGGUUGGGGCACGG [A19G A59G],36.8
2,CCCAACGACUGCCGAGCGGGAUUACGCUUGAGCGCCCCACUGAGGAUGCCCACGGGCGAUUGGGGCGCGG [A19G A67G],5.94
3,CCCAACGACUGCCGAGCGGGAUUACGCUUGAGCGCCCCACUGAGGAUGCCCACGGGCGAUUGGGGCUCGG [A19G A67U],5.89
4,CCCAACGACUGCCGAGCGGGAUUAGGCUUGAGCGCCCCACUGAGGAUGCCCACGGGCGAUUGGGGCACGG [A19G C25G],5.29
5,CCCAACGACUGCCGAGCGGGAUUAUGCUUGAGCGCCCCACUGAGGAUGCCCACGGGCGAUUGGGGCACGG [A19G C25U],6.25
6,CCCAACGACUGCCGAGCGGGAUUACGCUUGAGUGCCCCACUGAGGAUGCCCACGGGCGAUUGGGGCACGG [A19G C33U],7.36
7,CCCAACGACUGCCGAGCGGGAUUACGCUUGAGCGUCCCACUGAGGAUGCCCACGGGCGAUUGGGGCACGG [A19G C35U],7.42
8,CCCAACGACUGCCGAGCGGGAUUACGCUUGAGCGCCCCACUGAGGAUGCCCAUGGGCGAUUGGGGCACGG [A19G C53U],4.21
9,CCCAACGACUGCCGAGCGGGAUUACGCUUGAGCGCCCCACUGAGGAUGCCCACGGGUGAUUGGGGCACGG [A19G C57U],4.99
10,CCCAACGACUGCCGAGCGGGAUUACGCUUGAGCGCCCCACUGAGGAUGCCCACGGGCGAUUGGGGUACGG [A19G C66U],5.18
11,CCCAACGACUGCCGAGCGGAAUUACGCUUGAGCGCCCCACUGAGGAUGCCCACGGGCGAUUGGGGCACGG [A19G G20A],6.4
12,CCCAACGACUGCCGAGCGGUAUUACGCUUGAGCGCCCCACUGAGGAUGCCCACGGGCGAUUGGGGCACGG [A19G G20U],6.34
13,CCCAACGACUGCCGAGCGGGAUUACACUUGAGCGCCCCACUGAGGAUGCCCACGGGCGAUUGGGGCACGG [A19G G26A],4.12
14,CCCAACGACUGCCGAGCGGGAUUACGCUUAAGCGCCCCACUGAGGAUGCCCACGGGCGAUUGGGGCACGG [A19G G30A],4.57
15,CCCAACGACUGCCGAGCGGGAUUACGCUUGAGCACCCCACUGAGGAUGCCCACGGGCGAUUGGGGCACGG [A19G G34A],6.47
16,CCCAACGACUGCCGAGCGGGAUUACGCUUGAGCGCCCCACUGAGGAUGCCCACAGGCGAUUGGGGCACGG [A19G G54A],15.1
17,CCCAACGACUGCCGAGCGGGAUUACGCUUGAGCGCCCCACUGAGGAUGCCCACGAGCGAUUGGGGCACGG [A19G G55A],7.92
18,CCCAACGACUGCCGAGCGGGAUUACGCUUGAGCGCCCCACUGAGGAUGCCCACGUGCGAUUGGGGCACGG [A19G G55U],10.6
19,CCCAACGACUGCCGAGCGGGAUUACGCUUGAGCGCCCCACUGAGGAUGCCCACGGGCGAUUGAGGCACGG [A19G G63A],19.1
